Here are results for 3 compounds from ChEMBL document CHEMBL1687745 (Antimicrob Agents Chemother, 2009).

Values after ≈ are worked out from the molar mass of the structure shown. Active and inactive are the calls of the source. The calls are words filed in the database; no cut-off is given here.

Data set [1] has as its system Escherichia coli. Put plainly: Antimicrobial activity against Escherichia coli J53 clinical isolate by broth microdilution method. The data set is classed as functional.
Data set [2] has as its system Bacillus licheniformis. As to the kind of experiment: Antimicrobial activity against Bacillus licheniformis clinical isolate by broth microdilution method. It is filed as functional.
For data set [3], the system named is Enterococcus faecalis. As to the kind of experiment: Antimicrobial activity against vancomycin-resistant Enterococcus faecalis ATCC 51575 by broth microdilution method. It is filed as functional.
For data set [4], the system named is Burkholderia thailandensis. Put plainly: Antimicrobial activity against Burkholderia thailandensis by broth microdilution method. It is filed as functional.
Data set [5] relates to Bacillus anthracis. Put plainly: Antimicrobial activity against Bacillus anthracis Sterne vegetative cells by broth microdilution method. The data set is classed as functional.
Data set [6] relates to Staphylococcus aureus. Put plainly: Antimicrobial activity against methicillin-resistant Staphylococcus aureus 1094 by broth microdilution method. The data set is classed as functional.
Data set [7] deals with Staphylococcus aureus. As to the kind of experiment: Antimicrobial activity against Staphylococcus aureus by broth microdilution method. It is filed as functional. The gist of the method: (§1)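 Broth microdilution. Log-phase cultures (5 × 10^5 CFU/ml) seeded in 96-well plates with compound from 0 to 20 µM or 1% DMSO control. Incubated at 37°C for 16 to 20 h. Growth read as absorbance at 600 nm.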

For data set [8], the system named is Staphylococcus aureus. As to the kind of experiment: Antimicrobial activity against Staphylococcus aureus ATCC 25923 by broth microdilution method. It is filed as functional. The gist of the method:
as §1

In data set [9] the test system is Bacillus anthracis. As to the kind of experiment: Protection against Bacillus anthracis Sterne spores induced cell death in mouse J774A1 cells assessed as live viable cells at 10 uM by Sytox green dye staining assay relative to untreated control. It is filed as functional, J774.A1.
For data set [10], the system named is Enterococcus faecalis. Put plainly: Antimicrobial activity against Enterococcus faecalis clinical isolate by broth microdilution method. The data set is classed as functional. The procedure, abridged:
as §1

Data set [11] deals with Bacillus subtilis. As to the kind of experiment: Inhibition of DNA synthesis in Bacillus subtilis BD54 at 5 X MIC by [3H]thymidine incorporation assay. It is filed as functional, organism-based. The gist of the method:
(§2)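 Precursors were [methyl-3H]thymidine (DNA), [5-3H]uridine (RNA), L-[4,5-3H]leucine (protein) and N-acetyl-D-[1-3H]glucosamine (cell wall). Samples taken over time, precipitated with equal volume of ice-cold 20% TCA, filtered on glass fibre, and counted. cpm plotted against time.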

The subject of data set [12] is Bacillus anthracis. As to the kind of experiment: Antimicrobial activity against Bacillus anthracis Sterne spores by broth microdilution method. The data set is classed as functional.
Data set [13] deals with Bacillus anthracis. As to the kind of experiment: microbe, parasite or virus in culture. Particulars: Ames.
Data set [14] has as its system Enterococcus faecium. Put plainly: Antimicrobial activity against vancomycin-resistant Enterococcus faecium B42762 by broth microdilution method. It is filed as functional.
Data set [15] has as its system Mycolicibacterium smegmatis. Put plainly: Antimicrobial activity against Mycobacterium smegmatis 700009 by broth microdilution method. It is filed as functional. The gist of the method: as §1
The test system of data set [16] is Bacillus anthracis. Put plainly: Inhibition of spore germination in Bacillus anthracis Sterne spores at MIC after 4 hrs. The data set is classed as functional, organism-based.
Data set [17] relates to Bacillus subtilis. Put plainly: Inhibition of RNA synthesis in Bacillus subtilis BD54 at 5 X MIC by [5-3H]uridine incorporation assay. The data set is classed as functional. The procedure, abridged: as §2
Data set [18] deals with Mycolicibacterium smegmatis. Put plainly: Antimicrobial activity against Mycobacterium smegmatis 35798 by broth microdilution method. The data set is classed as functional. The gist of the method:
as §1

The test system of data set [19] is Burkholderia pseudomallei. Put plainly: Antimicrobial activity against Burkholderia pseudomallei DD503 by broth microdilution method. It is filed as functional.
Data set [20] relates to Bacillus anthracis. Put plainly: Antimicrobial activity against Bacillus anthracis Ames by broth microdilution method in presence of 10% fetal calf serum. The data set is classed as functional.
In data set [21] the test system is Bacillus anthracis. As to the kind of experiment: Protection against Bacillus anthracis Sterne spores induced cell death in mouse J774A1 cells assessed as dead cells at 10 uM by Sytox green dye staining assay relative to untreated control. The data set is classed as functional, J774.A1.
The test system of data set [22] is Bacillus pumilus. As to the kind of experiment: Antimicrobial activity against Bacillus pumilus clinical isolate by broth microdilution method. It is filed as functional. The gist of the method:
as §1

In data set [23] the test system is Enterococcus faecalis. As to the kind of experiment: Antimicrobial activity against Enterococcus faecalis 29212 clinical isolate by broth microdilution method. The data set is classed as functional.
The test system of data set [24] is Yersinia pestis. Put plainly: Antimicrobial activity against Yersinia pestis by broth microdilution method. It is filed as functional.
Data set [25] relates to Pseudomonas aeruginosa. As to the kind of experiment: Antimicrobial activity against Pseudomonas aeruginosa PAO1 by broth microdilution method. The data set is classed as functional. The gist of the method:
as §1

For data set [26], the system named is Priestia megaterium. As to the kind of experiment: Antimicrobial activity against Bacillus megaterium clinical isolate by broth microdilution method. The data set is classed as functional.
In data set [27] the test system is Staphylococcus aureus. Put plainly: Antimicrobial activity against methicillin-resistant Staphylococcus aureus clinical isolate by broth microdilution method. The data set is classed as functional.
Data set [28] deals with Bacillus subtilis. As to the kind of experiment: Inhibition of cell wall synthesis in Bacillus subtilis BD54 at 5 X MIC by N-acetyl-D-[1-3H] glucosamine incorporation assay. It is filed as functional. The gist of the method: as §2
Data set [29] is described as follows: Cytotoxicity against human HeLa cells after 3 days by MTS assay in presence of 10% fetal calf serum. The data set is classed as cell-based.
The test system of data set [30] is Bacillus anthracis. As to the kind of experiment: microbe, parasite or virus in culture. Particulars: Ames. This is another data set of the same source.
The subject of data set [31] is Burkholderia cepacia. Put plainly: Antimicrobial activity against Burkholderia cepacia clinical isolate by broth microdilution method. The data set is classed as functional. The gist of the method:
as §1

For data set [32], the system named is Brevibacillus brevis. As to the kind of experiment: Antimicrobial activity against Bacillus brevis clinical isolate by broth microdilution method. The data set is classed as functional. The procedure, abridged: as §1
The test system of data set [33] is HeLa. As to the kind of experiment: Effect on cell membrane integrity in human HeLa cells assessed as lactate dehydrogenase release at 32 times MIC against Staphylococcus aureus by CytoTox ONE homogenous membrane integrity assay. It is filed as cell-based. The gist of the method: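 Confluent HeLa cells in DMEM treated for 1 h with a range of compound concentrations, 1% DMSO final. […] LDH activity in the supernatant measured by a membrane-integrity kit.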

Data set [34] concerns Burkholderia mallei. As to the kind of experiment: Antimicrobial activity against Burkholderia mallei ATCC 23344 by broth microdilution method. The data set is classed as functional.
Data set [35] relates to Mycolicibacterium smegmatis. As to the kind of experiment: Antimicrobial activity against Mycobacterium smegmatis 19420 by broth microdilution method. It is filed as functional. The procedure, abridged: as §1
For data set [36], the system named is Bacillus subtilis. Put plainly: Antimicrobial activity against Bacillus subtilis clinical isolate by broth microdilution method. It is filed as functional.
Data set [37] has as its system Klebsiella pneumoniae. As to the kind of experiment: Antimicrobial activity against Klebsiella pneumoniae 5657 by broth microdilution method. It is filed as functional. The gist of the method: as §1
Data set [38] concerns Bacillus anthracis. As to the kind of experiment: Antimicrobial activity against Bacillus anthracis Vollum clinical isolate by broth microdilution method. The data set is classed as functional.
Data set [39] deals with Bacillus subtilis. Put plainly: Inhibition of protein synthesis in Bacillus subtilis BD54 at 5 X MIC by L-[4,5-3H]leucine incorporation assay. It is filed as functional, organism-based. The gist of the method:
as §2

For data set [40], the system named is Bacillus anthracis. As to the kind of experiment: Inhibition of spore outgrowth in Bacillus anthracis Sterne spores assessed as reduction in bacterial CFU count at 0.1 ug/ml after 4 hrs relative to untreated control. The data set is classed as functional, organism-based.

Turning to `c1cc2cc(-c3ccc4cc(C5=NCCN5)[nH]c4c3)[nH]c2cc1C1=NCCN1`, the MIC in [1] amounted to 1.1 µg/mL (≈ 2.99 µM); in data set [2], 2.2 µg/mL (≈ 5.97 µM); in [3] it was 0.5 µg/mL (≈ 1.36 µM); in data set [4] it was 18 µg/mL (≈ 48.9 µM); in data set [5] it was 1.1 µg/mL (≈ 2.99 µM); in data set [6], 0.3 µg/mL (≈ 0.814 µM). Further, the MIC was determined as 1.1 µg/mL (≈ 2.99 µM) in data set [7]; 0.3 µg/mL (≈ 0.814 µM) in [8]; 2.2 µg/mL (≈ 5.97 µM) in [10]; 0.6 µg/mL (≈ 1.63 µM) in data set [12]; 1.1 µg/mL (≈ 2.99 µM) in [13]; 0.2 µg/mL (≈ 0.543 µM) in data set [14]. Moreover, the MIC in data set [15] was 0.3 µg/mL (≈ 0.814 µM); in data set [18], less than 0.1 µg/mL; in [19], 1.8 µg/mL (≈ 4.89 µM); in data set [20], 0.3 µg/mL; in data set [22], 0.1 µg/mL (≈ 0.271 µM); in data set [23], 0.3 µg/mL (≈ 0.814 µM). The MIC in data set [24] was determined as 7.4 µg/mL (≈ 20.1 µM); in [25], 25 µg/mL (≈ 67.9 µM); in [26] it was 0.6 µg/mL (≈ 1.63 µM); in data set [27] it was 2.2 µg/mL (≈ 5.97 µM); in [30], 0.3 µg/mL (≈ 0.814 µM); in data set [31], 4.4 µg/mL (≈ 11.9 µM). Besides, the MIC in data set [32] came to 0.3 µg/mL (≈ 0.814 µM); in [34], 1.8 µg/mL (≈ 4.89 µM); in [35], 0.2 µg/mL (≈ 0.543 µM); in data set [36], 0.6 µg/mL (≈ 1.63 µM); in data set [37], 0.4 µg/mL (≈ 1.09 µM); in [38], 0.6 µg/mL (≈ 1.63 µM). Besides, the figures for the Activity in data set [9], in data set [21] and in data set [33] were 89%, 11% and “Non-toxic”, respectively. For the same compound, the inhibition result in data set [11] is “Active”. Moreover, the MBC in data set [13] stood at 2.2 µg/mL (≈ 5.97 µM); in data set [30], 0.5 µg/mL (≈ 1.36 µM); in [38], 1.1 µg/mL (≈ 2.99 µM). Also, the inhibition entry in [16] is “inactive”. Also, the “inhibition (INH)” value in data set [17] and in [28] was 40% in each case. Besides, the CC50 at 72 h in data set [29] came out at 33 µg/mL.

Take `O=C(O)c1cn(C2CC2)c2cc(N3CCNCC3)c(F)cc2c1=O` [CIPROFLOXACIN]: the MIC is 0.6 µg/mL (≈ 1.81 µM) in [3]; 5 µg/mL (≈ 15.1 µM) in [6]; 0.3 µg/mL (≈ 0.905 µM) in data set [8]; 20 µg/mL (≈ 60.4 µM) in [14]; 0.4 µg/mL (≈ 1.21 µM) in data set [15]; 0.2 µg/mL (≈ 0.604 µM) in [18]. For the same compound, the figures for the MIC in data set [25], in [35] and in [37] were 0.1 µg/mL (≈ 0.302 µM), 0.1 µg/mL (≈ 0.302 µM) and 0.2 µg/mL (≈ 0.604 µM), respectively. Besides, the inhibition entry in data set [39], in data set [40], in [11], in data set [17] and in data set [28] was “Active” each time.

Take `CN[C@H](CC(C)C)C(=O)N[C@H]1C(=O)N[C@@H](CC(N)=O)C(=O)N[C@H]2C(=O)N[C@H]3C(=O)N[C@H](C(=O)N[C@H](C(=O)O)c4cc(O)cc(O)c4-c4cc3ccc4O)[C@H](O)c3ccc(c(Cl)c3)Oc3cc2cc(c3O[C@@H]2O[C@H](CO)[C@@H](O)[C@H](O)[C@H]2O[C@H]2C[C@](C)(N)[C@H](O)[C@H](C)O2)Oc2ccc(cc2Cl)[C@H]1O`: the inhibition result in [39], in data set [11], in data set [17] and in [28] was “Active” in each case.
